Compounds with a hit are over-represented: about 1.6% of the library has one in this group of screens.
ADAM10 inh – inhibits human ADAM10; O14672; recombinant ADAM10, EDANS/DABCYL FRET peptide cleavage, 3 h; inhibition, % at 7 µM; 370,000 tested, 0.62% active; AID 720582;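 active = inhibition above a per-campaign cutoff equal to the mean of compounds falling between control-based bounds plus 3 SD, cut at about 20% in these data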
MT1-MMP act inh – inhibitors of human MT1-MMP activation; P50281; HT1080 RFP-PRO-GFP cells, GFP/RFP ratio fluorescence, overnight; percent of plate control window, DMSO zero; GFP/RFP ratio change, % at 20 µM; 360,000 tested, 0.061% active;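 active = GFP/RFP ratio change of at least 30% with cell ATP level not reduced by more than half and red fluorescence within 50% of control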
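Assay system: RFP-PRO-GFP reporter HT1080 cells; read-out basis: GFP/RFP fluorescence ratio; benchmarks: DMSO wells and RFP-L50D-GFP cells; doses: 20 µM single dose, 1% DMSO; schedule: overnight cell settling, then overnight compound exposure, 37 °C, 5% CO2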
Tn7 DDE FP – DD(E)-Tn7 binding inhibition, primary FP screen; FP displacement of FITC-Tn7 peptide from fibrin DD(E); 0% = median of compound wells per plate; inhibition, % at 8.3 µM; 370,000 tested, 0.13% active; AID 720508;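 active = inhibition above the mean of compounds falling within the control limits plus 3 SD of them, cut at about 14% in these data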
Target sequence (P02675 whole entry, looked up): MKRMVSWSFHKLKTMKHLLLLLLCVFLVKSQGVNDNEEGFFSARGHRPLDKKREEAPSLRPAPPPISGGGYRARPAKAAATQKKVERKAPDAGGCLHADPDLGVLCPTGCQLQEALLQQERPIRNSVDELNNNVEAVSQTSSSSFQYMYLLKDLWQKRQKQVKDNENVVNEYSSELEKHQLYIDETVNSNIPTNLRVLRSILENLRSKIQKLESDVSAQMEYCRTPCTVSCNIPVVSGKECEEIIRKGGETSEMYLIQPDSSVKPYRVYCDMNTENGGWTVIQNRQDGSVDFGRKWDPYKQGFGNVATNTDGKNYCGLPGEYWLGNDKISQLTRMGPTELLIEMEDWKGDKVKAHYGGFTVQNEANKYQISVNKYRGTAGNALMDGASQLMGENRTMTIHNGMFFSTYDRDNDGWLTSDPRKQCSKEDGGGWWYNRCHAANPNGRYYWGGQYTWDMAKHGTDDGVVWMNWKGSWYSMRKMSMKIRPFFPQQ
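Measure: % inhibition scaled between sample-field median and high-control FP; Test system: human fibrin DD(E); Quantity: 2 µM final DD(E) protein; Doses: one dose, 8.3 µM nominal; Schedule: compound with protein 10 min, then 3 h after probe, room temperature; Detection: fluorescence polarization; Medium: Tris buffer with calcium and detergent, pH 7.8.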
ADAM17 inh – ADAM17 inhibition, QFRET primary screen | P78536 | recombinant ADAM17, EDANS/DABCYL FRET peptide cleavage | inhibition, % at 6.95 µM | AID 720648 | 370,000 tested, 0.83% active;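 active = inhibition above the mean of compounds lying between control limits plus 3 SD, set per campaign, cut at about 8.5% in these data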
Tn6 DDE FP – disrupts Tn6 cyclic peptide binding to fibrin D-Dimer-E complex | P02675 | Fibrin DD(E) TRITC-Tn6 fluorescence polarization displacement | inhibition, % at 8.3 µM | 370,000 tested, 0.21% active;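 active = inhibition above a per-campaign cutoff: mean of compounds within control limits plus 3 SD, cut at about 15% in these data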
ADAM10 ctr – counter-screen for ADAM17 exosite inhibitors: inhibitors of human ADAM10; shares compounds with ADAM17 inh; recombinant ADAM10, EDANS/DABCYL FRET peptide cleavage, 3 h; inhibition, % at 6.95 µM; 2,900 tested, 47% active; AID 743256;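 active = mean inhibition over the triplicate runs exceeds the activity threshold set in the earlier primary screen, cut at about 20% in these data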
ADAM17 confirm – human ADAM17 inhibition, confirmation. AID 743257. 2,900 tested, 65% active. recombinant ADAM17, EDANS/DABCYL QFRET peptide cleavage. shares compounds with ADAM17 inh. inhibition, % at 6.95 µM;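 active = mean inhibition across replicates above the hit cutoff set in the primary screen, cut at about 8.5% in these data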
Numbers stand for hits; . = inactive; / = not tested or not shown.

SMILES | ADAM10 inh | MT1-MMP act inh | Tn7 DDE FP | ADAM17 inh | Tn6 DDE FP | ADAM10 ctr | ADAM17 confirm
CCCCOc1ccc(NC(=O)CN2CCN(Cc3ccccc3)CC2)cc1 | . | . | . | 8.8 | . | . | .
O=C(NCc1ccco1)c1ccc(Br)c(S(=O)(=O)N2CCCCC2)c1 | . | . | . | 13 | . | 25 | .
Cn1nc([N+](=O)[O-])c(C(C#N)c2ccccn2)c(Cl)c1=O (configuration not stated) | . | . | . | . | . | / | /
Cn1nnc(NC(=O)c2ccc3ccccc3c2)n1 | . | . | . | . | . | / | /
Nc1n[nH]c(N)c1N=Nc1cccc(F)c1 | . | . | . | . | . | / | /
COc1ccc(NC(=O)N(C)C[C@@H]2OCc3cnnn3CCCC(=O)N([C@@H](C)CO)C[C@@H]2C)cc1 | . | / | . | . | . | / | /
CCCCN1c2ccccc2N(CCCO)c2cc(C)nnc21 | . | . | . | 9.8 | . | . | .
CCc1cc2c(nc1CC)CCCN2S(=O)(=O)c1ccc(OC)cc1 | . | / | . | 10.9 | . | . | .
O=C(Cc1ccccc1)N1CCC(Oc2cccnc2)CC1 | . | / | . | . | . | / | /
CC(Sc1nc2cc(Cl)ccc2s1)C(=O)Nc1cccc(S(=O)(=O)N2CCOCC2)c1 (configuration not stated) | . | . | . | 9.5 | . | 24 | 15
Nc1nc2ccccc2n1S(=O)(=O)c1ccccc1 | . | . | . | 9.0 | . | . | .
CC(C)[C@H]1/C(=C/C2CC2)N2C(=O)C[C@@H](c3ccccc3)N=C2N1Cc1ccc2c(c1)OCO2 | . | / | . | . | . | / | /
CCCC#Cc1ccc2c(c1)O[C@H](CN(C)S(=O)(=O)c1cccc(OC)c1)[C@H](C)CN([C@H](C)CO)S2(=O)=O | . | . | . | 9.6 | . | 25 | 13
CCCCNc1ccc2c(c1)OC[C@H](C)NS2(=O)=O | . | / | . | . | . | / | /
CC(=O)Nc1ccc(NC(=O)C(C)OC(=O)C2(c3ccc(Cl)cc3)CCCC2)cc1 (configuration not stated) | . | . | . | . | . | / | /
Cc1ccccc1NC(=O)c1[nH]cnc1C(=O)NN | . | . | . | 13 | . | . | .
CS(=O)c1ccccc1-c1nc(-c2ccc([N+](=O)[O-])cc2)no1 (configuration not stated) | . | . | . | 11 | . | 22 | .
O=C(NC(Nc1ncc(S(=O)(=O)c2ccc([N+](=O)[O-])cc2)s1)(C(F)(F)F)C(F)(F)F)c1ccc(Cl)cc1 | . | . | . | 12 | . | 41 | 17
CSCCC(NC(=O)c1ccc(Cl)cc1)C(=O)OCC(=O)Nc1cc(Cl)ccc1C#N (configuration not stated) | . | . | . | . | . | / | /
Cc1ccc(C)c(S(=O)(=O)N(C)Cc2cccs2)c1 | . | . | . | 8.8 | . | 23.5 | 12.3
COc1ccc(OC)c(NC(=O)O[C@@H]2CC[C@@]34CCCN3C(=O)CCC[C@H]4C2)c1 | . | / | . | . | . | / | /
O=C(NCc1ccc(C(=O)N2CCOCC2)cc1)c1cccc(Br)c1 | . | / | . | . | . | / | /
O=[N+]([O-])c1cc(S(=O)(=O)NCc2ccco2)ccc1NN=Cc1ccccn1 | . | / | . | . | . | / | /
COc1ccc(-n2c(SCC(=O)Nc3ccc(S(=O)(=O)Nc4nccs4)cc3)nnc2-c2ccco2)cc1 | . | / | . | . | . | / | /
COc1ccccc1N(C)S(=O)(=O)c1ccc(C(=O)OCC(=O)NCc2cccs2)cc1 | . | . | . | . | . | / | /
SMILES | ADAM10 inh | MT1-MMP act inh | Tn7 DDE FP | ADAM17 inh | Tn6 DDE FP | ADAM10 ctr | ADAM17 confirm
COc1cc(-c2[nH]ncc2CN2CCCC2c2nonc2C)cc(OC)c1OC (configuration not stated) | . | . | . | . | . | / | /
Cc1c(Cl)cccc1NC(=O)CN1CCC(C(O)(c2ccccc2)c2ccccc2)CC1 | . | . | . | 8.8 | . | 30 | 16
COc1ccc(C(=O)CC(=O)Nc2ccc([N+](=O)[O-])cc2)cc1 | . | . | . | 9.5 | . | 25 | 12
O=C(COC(=O)CNC(=O)c1ccc(F)cc1)NC1CCCc2ccccc21 (configuration not stated) | . | . | . | . | . | / | /
COc1ccc(OC)c(S(=O)(=O)Nc2ccc(OCC(=O)O)cc2)c1 | . | . | . | . | . | / | /
C[C@@H]1CN([C@H](C)CO)C(=O)c2ccccc2-c2ccccc2CO[C@@H]1CN(C)C(=O)Nc1ccccc1 | . | / | . | . | . | / | /
Cc1ccc(CNC(=O)Cn2ccc3cc(S(=O)(=O)N4CCCCCC4)ccc32)cc1 | . | . | . | 8.8 | . | . | .
O=C1CN(C(=O)c2ccc(Cl)c([N+](=O)[O-])c2)c2ccccc2N1 | . | . | . | . | . | / | /
Cc1ccc(S(=O)(=O)N2CCOCC2)cc1NC(=O)COC(=O)c1ccc(Br)cc1 | . | . | . | . | . | / | /
CN[C@H]1C[C@@H](c2ccccc2Br)N(C(C)=O)C[C@H]1CO | . | / | . | . | . | / | /
COc1cc(/C=C(\C#N)c2ccccn2)ccc1OCc1ccccc1 | . | . | . | 9.4 | . | . | 16
CC(=O)Oc1ccc(N2C(=O)C3C4C=CC(O4)C3C2=O)cc1 (configuration not stated) | . | . | . | 9.8 | . | . | 17
O=C(NCCc1ccccc1)c1ccc(Sc2ccccc2Cl)c([N+](=O)[O-])c1 | . | / | . | . | . | / | /
COC(=O)[C@]12C[C@H](CC(=O)N3CCN(C(=O)c4ccco4)CC3)C(=O)N(Cc3ccc(Cl)cc3Cl)C1=C[C@H](COCc1ccccc1)O[C@@H]2C | . | / | . | 13 | . | . | 10
Cc1ccc(NS(=O)(=O)c2ccc(C3CCCCC3)cc2)cc1 | . | . | . | 8.9 | . | 38 | 18
Cc1cccc(C)c1NC(=O)CNc1ccccc1 | . | . | . | 11 | . | . | .
C[C@H]1CN([C@@H](C)CO)C(=O)c2cc(NC(=O)C3CCCCC3)ccc2O[C@H]1CN(C)Cc1ccc(-c2ccccc2)cc1 | . | . | . | 11 | . | 32 | 18
CC1C(=O)N(Cc2cn(CCC3OCCO3)nn2)CCS(=O)(=O)N1Cc1ccc(-c2ccncc2)cc1 (configuration not stated) | . | . | . | . | . | / | /
C[C@H](NC(=O)c1nc[nH]c1C(=O)NCc1ccccc1)C(=O)OCc1ccccc1 | . | . | . | . | . | / | /
CCCOc1ccc(C2/C(=C(\O)c3c(C)[nH]c(C(=O)OC)c3C)C(=O)C(=O)N2CCN(C)C)cc1 (configuration not stated) | . | . | . | 9.9 | . | . | .
COc1ccc(Nc2ccc([N+](=O)[O-])cn2)cc1 | . | . | . | 10 | . | . | .

Compound activity deposited in PubChem by several laboratories.
